Results: the EternaBench riboswitch data

System: MS2 coat protein
Assay: apparent Kd, MS2 coat protein; higher = weaker binding; RNA-MaP array; FMN 200 µM where present
Method in brief: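 Each design was made on Illumina sequencing-chip clusters by stalled E. coli RNA polymerase and titrated with SNAP-549-labelled MS2 coat protein from 0.7 or 1.5 nM, doubling to 3 µM, in the absence and then the presence of constant ligand. The buffer was 100 mM Tris-HCl pH 7.5, 80 mM KCl, 4 mM MgCl2, BSA, DTT, yeast tRNA and Tween-20. The apparent Kd is the median of filtered per-cluster fits of binding curves, with green signal normalised to red-channel RNA signal and control-cluster median Fmax.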

[1] = designed as: ON switch for flavin mononucleotide, no ligand
[2] = ligand present: flavin mononucleotide, designed as: ON switch for flavin mononucleotide
[3] = designed as: OFF switch for flavin mononucleotide, no ligand
[4] = ligand present: flavin mononucleotide, designed as: OFF switch for flavin mononucleotide

| Sequence | apparent Kd [1] | apparent Kd [2] | apparent Kd [3] | apparent Kd [4] |
| --- | --- | --- | --- | --- |
| AAAACAUACCGAGGAUAUUCAUUUAAUAAAUAAACAUGAGGAUCACCCAUGUGGCAAAAGCCUAGGGAGAAGGCGGAAUGCUAA | 33.4 nM | 26.5 nM | – | – |
| UUGUUUAGAAAUUAACAUGAGGAUCACCCAUGUAUUGGAUCAGAGGAUAUGCAUGUUUGAUUGUAGCAGAAGGCUGAUUGUUGA | 50.6 nM | 45.1 nM | – | – |
| AGACGACAACAUGAGGAUCACCCAUGUUCUAGUUUAGAGUCGCAGGAUAUGACUUCGAAGCUUAGUCAGAAGGGUGAAUUCACA | 37.8 nM | 51 nM | – | – |
| AAUAAACUCACAGGAUAUAGCAGAGGUCGCGUAAACUUACAGGCGACGAUGCUAGAAGGGUGACCACAUGAGGAUCACCCAUGU | 871 nM | 118 nM | – | – |
| UUGGACGUCGUAGGAUAUGUAGGAUAUUCCUACAUGAGGAUCACCCAUGUUGACAUGGAAGAAGGACAGAGGGACGAUGUCCAU | 454 nM | 11.6 nM | – | – |
| GGCUCUGCUCGAGGAUAUAGCUGCAUGUAGUGUCCUGAGGCACAUGAGGAUCACCCAUGUGUAGGCUAGAAGGCGACAGAGGCG | – | – | 188 nM | 276 nM |
| UAUUGAUAAUAUUUUAACAUGAGGAUCACCCAUGUCGCUCGACAGGAUAUAUUUUAUUUGUUUAAGUAGAAGGGUCGCAGAUUU | 117 nM | 103 nM | – | – |
| AUAAAACGAGGAUAUGCUGGGCUUCUGUGAUGCAUAUGCUCACAUGAGGAUCACCCAUGUAGAAGGUGUAAAAU | – | – | 278 nM | 289 nM |
| UUCCGGCAUGUAGGAUAUGGAUCCGAUUAGGAUUUAGAAGGACAUGAGGAUCACCCAUGUGCAUUUAAUUAGUCAUUACCGUUU | – | – | 41.6 nM | 86.5 nM |
| GGUGCGUUUGUGAGGAUAUGCUGGUCCUUGGAUCGGCAGAAGGCACAUGAGGAUCACCCAUGUGGUGUCGUACC | – | – | 310 nM | 29.6 nM |
| CAAGUACCAGAGGAUAUGGCGGUGCACUCCGUGCCAGAAGGUUGGACAUGAGGAUCACCCAUGUGCGAUUAGCU | – | – | 26 nM | 27.1 nM |
| CACUCGUGUCUAGGAUAUGAGUGACAAGCACGAGAUUUUCUCGACGCUAGCUCAGAAGGAGACAUGAGGAUCACCCAUGUAAGG | – | – | 85.3 nM | 16.6 nM |
| UAGGUCGACGUAGGAUAUGUAGGAUAUUCCUACAUGAGGAUCACCCAUGUUGAAAUGGAAGAAGGACAGAAGGACGUUGACCUU | 56.7 nM | 13.6 nM | – | – |
| GAUCCUUAAGUCAGGAUAUCAAGCAAACUCUAAAUUGAGAAGGGACAUGAGGAUCACCCAUGUCACCGAAAUAA | – | – | 14.7 nM | 16.2 nM |
| GUCGAGUGAGGAUAUGGUGAGUAGUGCCUGAGCGCUGCUCACCAGAAGGCACAUGAGGAUCACCCAUGUAUAAC | – | – | 23.7 nM | 41.7 nM |
| AUAGGCCUAGGAUAUACAUGAGGAUCACCCAUGUUAAUAAUUCGAUCAUGAUAAACGUGUAGAAGGAGGAAUAA | – | – | 32.9 nM | 36.9 nM |
| CAGCACUGUCGAGAGGAUAUGCGGUGAUGGACAUGAGGAUCACCCAUGUUAGCGACAGCAUCACGGCAGAAGGCUCUACUGCUGC | 13.2 nM | 12.2 nM | – | – |
| GUGCGGUAGGAGAAGGACAGAGGCUUCAUUACAUACAUGAGGAUCACCCAUGUAGGAUAUCCUACCUCACGCGGCCUCCUCCUG | – | – | 8.48 nM | 31.8 nM |
| UAACAUGUCCGAGGAUAUCUGGAAACAUUUUCAAGAGAAGGCGGACAUGAGGAUCACCCAUGUCUCUCCUCAUCAAAUCCAAGU | – | – | 8.9 nM | 42.3 nM |
| CGCGAACAUGAGGAUCACCCAUGUGGGUGGAACGUAGGAUAUACGCAGGUCUUUAAAACGGUAGAAGGACGUUCGC | 452 nM | 159 nM | – | – |
| CCGCAUAUGGAGGAUAUCGUAUCGGAAACGAUACGAGAAGGCUAAACAUGAGGAUCACCCAUGUUCCUUAACGG | – | – | 18.1 nM | 18.1 nM |
| GCCUCACAUGAGGAUCACCCAUGUCAGGAUAUGGACUCGAGGGUCUUGGAAGACUGGGCCAGAAGGGACUAUGG | – | – | 57 nM | 83 nM |
| CGCAAGUAUACAUGAGGAUACAUGAGGAUCACCCAUGUUAUCAGAAGGUACUAUUAGAGAUAGAGUAAGGAUAUGAAAUUUGUG | 7.88 nM | 17.3 nM | – | – |
| AAUUAAUUAAUUAAUUGCUGACAUACAUGAGGAUCACCCAUGUAGGAUAUCGUCAGGAAUACUGACGAGAAGGACAUAGUCAGC | – | – | 14.9 nM | 16.3 nM |
| AACCUCGGAGGAUAUACCUACCGAUUCACAAGUGUCACAUCACAUGAGGAUCACCCAUGUAGAAGGUCGAGGCG | – | – | 30 nM | 97.1 nM |
| CCCGAGUUAGGAUAUCGGACCGGUCCGCGCGGACUGGCAAUUGAGAAGGAACAUGAGGAUCACCCAUGUGAGUA | – | – | 25.5 nM | 52.3 nM |
| AAGUUGUCAGGAUAUCGUUAAUUUAGUUGUUUGUAUUAGUUCGAGAAGGGACAUGAGGAUCACCCAUGUUUGCA | – | – | 26.4 nM | 34 nM |
| AUCGUGCAGCUUUGCUGUACGCGUACAUGAGGAUCACCCAUGUAGGAUAUGGUAGGCUUUGCUUACUAGAAGGAUAGUGUGAUC | – | – | 106 nM | 33.2 nM |

| Sequence | apparent Kd [1] | apparent Kd [2] | apparent Kd [3] | apparent Kd [4] |
| --- | --- | --- | --- | --- |
| GUAGCAUACCAAGGAUAUUCAGGGCUUGGAUAGACAUGAGGAUCACCCAUGUGGCGAAAGCCUAGGGAGAAGGUGGAAUGCUAC | 16.7 nM | 15.2 nM | – | – |
| GAGUGGUUGGGAGGAUAUGCAUUGUUAUUAAAUGCAGAAGGUUUUAACAUGAGGAUCACCCAUGUAGGACUAUUCCUGUGUUUC | 17.4 nM | 14.6 nM | – | – |
| GUGCCUUGGAAGAAGGCCGUAUGCAAAGCAUACGGAGGAUAUUCAUACCGGAAACGGACAUGAGGAUCACCCAUGUGGCACAAA | 13 nM | 6.24 nM | – | – |
| UCCUUGUCCUGAGGAUAUCCGCGGUUCCCAAAAGGAGAAGGCAGGACAUGAGGAUCACCCAUGUACCCAGAAAACGUACAGAGU | – | – | 44.7 nM | 162 nM |
| GUGUACGGAGGAUAUAUGUGGGCAGCAUACGCUGCAGCUUCACAUGAGGAUCACCCAUGUAGAAGGCUGUACAC | – | – | 28.7 nM | 169 nM |
| GCAUGUGUGUAAGGAUAUGCAUCACUGAGAAAUUUAGUGAGGAAGAUCACAUGAGGAUCACCCAUGUAGAAGGUACACACGUGC | – | – | 8.01 nM | 56.9 nM |
| AUUACAAUUGUAUACAUGAGGAUCACCCAUGUUAUAAGUCAUGAGGAUAUGGUAUUGUAGUUAUUCCAGAAGGCAUAUAGCUAA | 14.3 nM | 9.2 nM | – | – |
| AAUAUGUUGCAGAAGGCCAUGUUGUGGUAGUACCUCAUGACAUGAGGAUCACCCAUGUUUGUGUUGGAGGAUAUGCAAUAUAUU | – | – | 37.7 nM | 201 nM |
| AUGCUAGUGUGAGGAUAUCAACAUGAGGAUCACCCAUGUUGGAAGUACACGACAUGCGGUACAUUUGAGAAGGUACAUUAGCAU | – | – | 58.2 nM | 108 nM |
| ACAUAAAUUCGAGGAUAUCGGUGAUUUAAUUUACGAGAAGGCGAUAAAAGUUAUAAACUUAUAGACAUGAGGAUCACCCAUGUA | 34.9 nM | 33.1 nM | – | – |
| AGUUGGCGAGGAUAUACAUGAGGAUCACCCAUGUGAAAUAUAAGAGUGAGGAAGAAAAGUAGAAGGCGCUGACA | – | – | 99.8 nM | 130 nM |
| AACAUGUGAGGAUAUUAGUUGUACGUCAAUAGACGUAUAAGUGAGAAGGCACAUGAGGAUCACCCAUGUUCCUG | – | – | 43.7 nM | 464 nM |
| AUAUUCUAGAUAGGAUAUACUGAGGUUGAAUGGGUAGAAGGAUCGUGAGAGUGGACUACAUGAGGAUCACCCAUGUUGUUUAUU | 61.6 nM | 59 nM | – | – |
| AAAUUGCUAGAGGAUAUCGGAUAGGAUCUAUCGCGAGAAGGUUGGACAUGAGGAUCACCCAUGUUCUGUUGGGA | – | – | 24.4 nM | 26.1 nM |
| AGCUGUGGCCGAGGAUAUCUGUUCCAUAAAACCGAAAUAUAAUCGGACAUGAGGAUCACCCAUGUAGAGAAGGCGGUCUCAGCA | – | – | 23.9 nM | 26.4 nM |
| UACGCCAGUGAGAAGGCAUGUUCACAUGAGGAUCACCCAUGUAUACUCAUGAGGAUAUCAAAUGCGGACCAAAAUAAAAUUUGA | 313 nM | 22.2 nM | – | – |
| GGAAAGUGAGGAUAUGCAUAACAAACACAAACACAAACAAAGCAGAAGGCACAUGAGGAUCACCCAUGUAAACA | – | – | 21.1 nM | 18.1 nM |
| GAAGCAUGCAUUAACAUGAGGAUCACCCAUGUGAAAACACGUGAGGAUAUUGAUCUGAAGAAGAUCGAGAAGGCACCGUGCUAA | 14.1 nM | 9.11 nM | – | – |
| UAUACUUACGAAGGAUAUGGUUACAUGAGGAUCACCCAUGUAUGUAUGUUGAUCGUGUAUCUUAACCAGAAGGUCGUCACUAUA | – | – | 44.9 nM | 56.5 nM |
| UAUUCUUACGAAGGAUAUGGUUACAUGAGGAUCACCCAUGUAUGUAUAUUGAUCUAGUUUUUUAACCAGAAGGUCGUGAGUAUA | – | – | 40.4 nM | 54.2 nM |
| GGUCGUCACAUAUACAUGAGGAUCACCCAUGUAAAAUAACAUGAGGAUAUGGAUCCUAAUUGGAUCCAGAAGGCAUGGACGACC | 6.29 nM | 5.53 nM | – | – |
| UAUGGUUAAGUCAGGAUAUGCUCGUAGAGGUCUAUGCAGAAGGGACAUGAGGAUCACCCAUGUAAGGUCGUGUU | – | – | 39.9 nM | 66.3 nM |
| GCGUGACGGUGCGCGAGUGGACGGAGAAGGCAGACAUGAGGAUCACCCAUGUGAGCCUGCUAUUCUGAGGAUAUCCGUUCGCAC | – | – | 32.5 nM | 150 nM |
| UGAUACAUGAGGAUCUCCCAUGACAUGAGGAUCACCCAUGUGCAGGAUAUACGUGUUAUAAUAUAGUAGAAGGGCAGUCUAUGU | – | – | 133 nM | 199 nM |
| AUACCUUAUGAGAAGGCGGUCAUGAAACAUGAUCGAGGAUAUCAUGUAAACAUGAGGAUCACCCAUGUAUGGGUAUUAUGGUAA | 44.8 nM | 10.2 nM | – | – |
| AAAUCUCAGAUAGGAUAUAUAGGAUAACUUAAGACCUAACAUGAGGAUCACCCAUGUGAUUAUUCGUAGAAGGAUCAUUGAACC | 210 nM | 233 nM | – | – |
| GGAUGCAAGGAGAAGGGCUACUGGUUGAAACCUGCGGCCUCUGGAACAUGAGGAUCACCCAUGUAGCAGGAUAUCCUUACGUGA | – | – | 233 nM | 32.8 nM |
